Results: article PMC4304654 (Bioorganic & medicinal chemistry, 2012)
In brackets after ≈: the same amount, converted by molar mass. Read-outs that look alike come from different tables or passages of the source.

Legend:
[1] = mice, 1 h after 5 mg/kg i.p.; previously reported data ref 7; cited from earlier work
[2] = cited from earlier work; for Solubility in assay buffer, upper solubility limit: sodium acetate fibrillization assay buffer, previously reported data ref 7
[3] = mouse plasma; previously reported data ref 7; cited from earlier work
[4] = cited from earlier work
[5] = biological target: K18 tau fragment (amino acids 244–369) bearing the P301L mutation (K18PL) (Homo sapiens, UniProt P10636, P618L); conditions: 50 μM compound concentration; previously reported data ref 7; cited from earlier work
Sequence of K18 tau fragment (amino acids 244–369) bearing the P301L mutation (K18PL) (P10636 561-686 P618L): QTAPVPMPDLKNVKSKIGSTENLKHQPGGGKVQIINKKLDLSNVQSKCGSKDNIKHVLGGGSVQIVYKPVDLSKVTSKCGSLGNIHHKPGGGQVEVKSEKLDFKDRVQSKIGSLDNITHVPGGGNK

[6] = Aqueous solubility in the sodium acetate buffer of the fibrillization assay; format: physicochemical
[7] = Brain and plasma levels 1 h after i.p. administration of 5 mg/kg; format: in vivo, B6C3F1 mice; conditions: mice, 1 h after 5 mg/kg i.p.
How it was run: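 Mice got a single i.p. 5 mg/kg dose of test compound and were sacrificed 1 h later. Perfused brain hemispheres were sonicated in 10 mM ammonium acetate, pH 5.7 (50% w/v). Plasma came from EDTA-treated blood spun 10 min at 4500g, 4 °C. Samples were acetonitrile-precipitated and spun at 15000g. Supernatants went to LC-MS/MS (MRM, C18, 35 °C) and were quantified against matrix-matched linear standard curves.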

[8] = Unbound fraction in plasma by rapid equilibrium dialysis; format: in vitro ADME; conditions: mouse, pH 7.4
mice [9] = conditions: mouse, in vivo, 100 mg/kg
[10] = Full PK evaluation and oral bioavailability of 43; format: in vivo, B6C3F1 mice; conditions: mice, 5 mg/kg i.p., 0.5–16 h post-dosing
mice [11] = conditions: mouse, in vivo, 50 mg/kg/day
in vivo = conditions: female, mouse, 50 mg/kg/day, Calculated free compound level in brain, mice, 3 days of dosing via drinking water at 50 mg/kg/day
[12] = mice, 3 days of dosing via drinking water at 50 mg/kg/day

Nc1scc2c(C(=O)NC3CC3)nn(-c3ccc(Cl)cc3)c(=O)c12 [Compound 1, 5-Amino-3-(4-chlorophenyl)-N-cyclopropyl-4-oxo-3,4-dihydrothieno[3,4-d]pyridazine-1-carboxamide]
B/P (fu), ratio of free drug in brain and plasma [1]: 0.92 ±0.16
B/P (total), brain-to-plasma ratio [1]: 1.61 ± 0.28
Brain level [1]: 1300 ± 110 ng/g
Plasma level [1]: 820 ± 150 ng/mL
Solubility in assay buffer, upper solubility limit [2]: 32 µM (≈ 11.5 µg/mL)
Water solubility ([2]; text of introduction): ~ 30 μM
Fu (%) plasma, fraction unbound [3]: 1.9 ± 0.2%
Bound in brain homogenates ([4]; equilibrium dialysis): ~ 99%
Fu (%) brain, fraction unbound ([4]; mouse brain homogenate, previously reported data ref 7): 1.1 ± 0.6%
K18PL centrifugation assay % Soluble [5]: 69%

CCOC(=O)c1nn(-c2ccc(Cl)cc2)c(=O)c2c(N)scc12 [Compound 29, Ethyl 5-amino-3-(4-chlorophenyl)-4-oxo-3,4-dihydrothieno-[3,4-d]pyridazine-1-carboxylate]
Solubility in assay buffer, upper solubility limit [2]: 13 µM (≈ 4.55 µg/mL)
K18PL centrifugation assay % Soluble [5]: 47%

Nc1scc2c(C(=O)O)nn(-c3ccc(Cl)cc3)c(=O)c12 [Compound 37, 5-Amino-3-(4-chlorophenyl)-4-oxo-3,4-dihydrothieno[3,4-d]pyridazine-1-carboxylic acid]
Solubility in assay buffer, upper solubility limit [2]: >200 µM
K18PL centrifugation assay % Soluble [5]: 74%

CC(C)NC(=O)c1nn(-c2ccc(F)cc2)c(=O)c2c(N)scc12 [Compound 42, 5-Amino-3-(4-fluorophenyl)-N-isopropyl-4-oxo-3,4-dihydrothieno[3,4-d]pyridazine-1-carboxamide]
solubility [6]: > 200 µM
B/P (total), brain-to-plasma ratio [7]: unity
fraction unbound at 5 h, 1 μM [8]: 0.057 ± 0.005

Nc1scc2c(C(=O)NC3CC3)nn(-c3ccc(F)cc3)c(=O)c12 [Compound 43, 5-Amino-N-cyclopropyl-3-(4-fluorophenyl)-4-oxo-3,4-dihydrothieno[3,4-d]pyridazine-1-carboxamide]
Signs of toxicity after a single oral administration (mice [9]): only mild and transient lethargy
Brain exposure [10]: good brain exposure
Adverse events (mice [11]): no visible adverse events
Amount of water consumed (mice [11]): normal
Blood cell counts (mice [11]): no alterations in any blood cell counts
Tolerability (mice [11]; po): well-tolerated with no notable side-effects
Calculated free compound level in brain [12]: 6 nM
Total brain levels [12]: ~ 140 nM
Plasma and brain levels after 30 days versus 3 days in drinking water (mouse, in vivo, 50 mg/kg/day): comparable
solubility [6]: > 200 µM
concentration at 3 days (in vivo): 6 ± 0.4 nM

Nc1scc2c(C(=O)NCC(F)(F)F)nn(-c3ccc(F)cc3)c(=O)c12 [Compound 44, 5-Amino-3-(4-fluorophenyl)-4-oxo-N-(2,2,2-trifluoroethyl)-3,4-dihydrothieno[3,4-d]pyridazine-1-carboxamide]
solubility [6]: > 200 µM
B/P (total), brain-to-plasma ratio [7]: unity
fraction unbound at 5 h, 1 μM [8]: 0.022 ± 0.002

Cc1nn(Cc2ccccc2)c(=O)c2c(N)scc12 [Compound 62, 7-Amino-2-benzyl-4-methylthieno[3,4-d]pyridazin-1(2H)-one]
solubility [6]: 80 µM (≈ 21.7 µg/mL)
fraction unbound at 5 h, 1 μM [8]: 0.04 ± 0.01
